The test system of test [1] is Canis familiaris. The experiment in a line: Conduction time was determined by intraduodenal administration of two dosages of 1 mg/kg (low dose) of compound in anesthetized dogs. Value was reported for experiment 3. The test is classed as functional, Canis lupus familiaris. Summed up:
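Anesthetized dogs given the compound intraduodenally, generally as two doses with the second a cumulative total (low/high). FRP and CT measured at 15, 30 and 45 min after dosing. HR and BP taken during nonpacing intervals. Values are percent change from control per animal. Activity criterion is FRP or CT prolonged ≥12%. Vehicle: 5% dextrose in water/tragacanth.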

Test [2] is filed under the species Canis familiaris. Kind of test: In vitro electrophysiological evaluation in canine cardiac Purkinje fibres reported as percent change Vmax concentration range of 0.1-100 uM; Minimal (<IO%increase or a decrease in CT). The test is classed as functional. Particulars: Canis lupus familiaris; Purkinje fiber. The essentials:
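Canine cardiac Purkinje fibres, intracellular microelectrode recording, paced at a basic cycle length of 1 s. APD95 and Vmax read simultaneously. Compound: 10 mM stock in deionized water, diluted into Tyrode's solution, tested over the stated concentration range. Each fibre used once as its own control. Result is % change from control, given at 10 µM or as the maximum with its concentration. M = <10% decrease or an increase in Vmax.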

We go through one compound from ChEMBL document CHEMBL1123566, “Synthesis and cardiac electrophysiological activity of 2- and 3-[(substituted phenyl)alkyl]quinuclidines. Structure-activity relationships” (1987).

In the test with Canis familiaris [1], `CCCCCCC[N+](CC)(CC)CCCCc1ccc(Cl)cc1.O=P([O-])(O)O` [CLOFILIUM PHOSPHATE] showed a CT of 0%. In addition, in the test filed under Canis familiaris [2], the Vmax is < 10%.
